{"source": "ChEMBL document CHEMBL4251624", "about": "“Synthesis of podophyllotoxin linked β-carboline congeners as potential anticancer agents and DNA topoisomerase II inhibitors” (Eur J Med Chem, 2018)", "key": {"HT-29": {"tested_on": "HT-29", "assay": "Cytotoxicity against human HT-29 cells after 48 hrs by MTT assay", "format": "functional, cell-based", "conditions": "HT-29, 48 h", "in_short": "(§1)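 MTT assay. Cells seeded at 1×10^4 per well in DMEM or MEM with 10% FBS and grown 24 h at 37 °C under CO2. Compounds added for 48 h, then MTT (5 mg/mL stock) for 4 h. Formazan dissolved in DMSO and read at 570 nm. IC50 is the average of three independent experiments.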"}, "A549": {"tested_on": "A549", "assay": "Cytotoxicity against human A549 cells after 48 hrs by MTT assay", "format": "functional, cell-based", "conditions": "A549, 48 h", "in_short": "as §1"}, "HeLa": {"tested_on": "HeLa", "assay": "Cytotoxicity against human HeLa cells after 48 hrs by MTT assay", "format": "functional, cell-based", "in_short": "as §1"}, "Homo sapiens": {"species": "Homo sapiens", "assay": "Poisoning activity at topoisomerase-2 (unknown origin) assessed as reduction in ATP-dependent decatenation of kinetoplast DNA by measuring linear DNA formation at 10 uM after 30 mins by ethidium bromide staining based UV trans-illumination assay", "in_short": "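Topo II (5 units, set to decatenate about 100% of kDNA) with 200–300 ng kDNA in 20 μl containing 120 mM KCl, 50 mM Tris-HCl pH 8, 10 mM MgCl2, 0.5 mM DTT, 0.5 mM ATP and BSA. Incubated 30 min at 37 °C, then stopped with SDS plus proteinase K for 10 min at 37 °C. Products run on 1% agarose at 100 V for about 40 min, EtBr-stained and viewed under UV. Etoposide 10 μM served as positive control.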"}, "DU-145": {"tested_on": "DU-145", "assay": "Induction of DNA damage in human DU145 cells after 24 hrs using propidium iodide stain by electrophoresis based fluorescence microscopic method", "format": "functional, cell-based", "in_short": "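DU-145 cells seeded in 60 mm dishes, treated at 10 μM for 24 h alongside an untreated control. Slides were washed three times in 0.4 M Tris-HCl pH 7.5, electrophoresed 20 min at 40 V in 0.5% TBE pH 8, PI-stained 30 min, and imaged at 20x.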"}, "MDA-MB-231": {"tested_on": "MDA-MB-231", "assay": "Cytotoxicity against human MDA-MB-231 cells after 48 hrs by MTT assay", "format": "functional, cell-based", "conditions": "MDA-MB-231, 48 h", "in_short": "as §1"}}, "note": "Calls of active or inactive are those of the source. The rule behind the calls is not given here."}
{"smiles": "COc1cc([C@@H]2c3cc4c(cc3[C@@H](O[C@@H]3O[C@@H]5CO[C@@H](C)O[C@H]5[C@H](O)[C@H]3O)[C@H]3COC(=O)[C@H]23)OCO4)cc(OC)c1O", "note": "[ETOPOSIDE]", "values": [{"measurement": "IC50", "setting": "HT-29", "value": 1640, "unit": "nM"}, {"measurement": "IC50", "setting": "A549", "value": 2270, "unit": "nM"}, {"measurement": "IC50", "setting": "HeLa", "value": 1930, "unit": "nM"}, {"measurement": "Activity", "setting": "Homo sapiens", "value": "Active"}, {"measurement": "Activity", "setting": "DU-145", "value": "Active"}, {"measurement": "IC50", "setting": "MDA-MB-231", "value": 1910, "unit": "nM"}]}
